In ChEMBL document CHEMBL1145074, “Binding of tetrahydrocarboline derivatives at human 5-HT5A receptors” (J Med Chem, 2003):

Key:
[1] = target: 5-hydroxytryptamine receptor 5A (Mus musculus, UniProt P30966); assay: Binding affinity towards mouse 5-hydroxytryptamine 5A receptor using LSD as radioligand
[2] = target: 5-hydroxytryptamine receptor 2A (Rattus norvegicus, UniProt P14842); assay: Binding affinity towards rat 5-hydroxytryptamine 2A receptor expressed in NIH3T3 cells using [3H]ketanserin as radioligand; assay type: cell-based
Method in brief: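 Membranes from confluent NIH-3T3 cells stably expressing rat 5-HT2A, washed by centrifugation in 50 mM Tris-HCl. ~10 μg protein incubated with 0.5 nM [3H]ketanserin and 11 test concentrations (10⁻¹⁰ to 10⁻⁵ M) in triplicate. Incubation was 30 min at 37 °C in Tris/EDTA/MgCl2/ascorbate pH 7.4. Nonspecific binding defined with 10 μM ketanserin. Bound ligand was filtered and counted. Ki from Cheng–Prusoff, ≥3 determinations.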

[3] = target: T1, 5-hydroxytryptamine receptor 2C (Rattus norvegicus, UniProt P08909); assay: Binding affinity towards rat 5-hydroxytryptamine 2C receptor expressed in A-9 cells using [3H]mesulergine as radioligand; assay type: cell-based
T1 sequence (P08909 whole entry): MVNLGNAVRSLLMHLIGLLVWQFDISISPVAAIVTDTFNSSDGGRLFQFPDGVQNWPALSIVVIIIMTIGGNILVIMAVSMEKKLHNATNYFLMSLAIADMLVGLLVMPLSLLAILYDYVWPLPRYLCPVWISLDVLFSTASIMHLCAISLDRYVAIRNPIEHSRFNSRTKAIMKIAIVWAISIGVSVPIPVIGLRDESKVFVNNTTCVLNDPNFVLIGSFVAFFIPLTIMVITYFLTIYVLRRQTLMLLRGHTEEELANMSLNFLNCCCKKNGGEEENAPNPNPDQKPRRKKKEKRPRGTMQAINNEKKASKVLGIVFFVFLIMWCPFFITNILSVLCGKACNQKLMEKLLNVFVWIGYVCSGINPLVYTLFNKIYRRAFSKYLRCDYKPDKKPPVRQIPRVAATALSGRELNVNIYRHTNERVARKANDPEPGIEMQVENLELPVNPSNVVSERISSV
Method in brief: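 Rat 5-HT2C stably expressed in A-9 cells, grown to confluence; washed membranes (~10 μg protein) used. Competition against 2.0 nM [3H]mesulergine with 11 concentrations from 10⁻¹⁰ to 10⁻⁵ M, triplicate. Incubation 30 min, 37 °C, pH 7.4 Tris buffer with EDTA, MgCl2 and ascorbate. 1 μM mesulergine defined nonspecific binding. Filtration, scintillation counting. Ki via Cheng–Prusoff; at least three replicates.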

[4] = target: T2, 5-hydroxytryptamine receptor 5A (Homo sapiens, UniProt P47898); assay: Binding affinity towards human 5-hydroxytryptamine 5A receptor using LSD as radioligand
[5] = target: T2, 5-hydroxytryptamine receptor 5A; assay: Binding affinity towards 5-hydroxytryptamine 5A receptor using lysergic acid diethylamide (LSD) as radioligand
Method in brief: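 Radioligand competition binding at cloned 5-HT5A receptors (clone supplied by R. Hen). Nonspecific binding defined with 1 μM LSD.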

T2 sequence (P47898 whole entry): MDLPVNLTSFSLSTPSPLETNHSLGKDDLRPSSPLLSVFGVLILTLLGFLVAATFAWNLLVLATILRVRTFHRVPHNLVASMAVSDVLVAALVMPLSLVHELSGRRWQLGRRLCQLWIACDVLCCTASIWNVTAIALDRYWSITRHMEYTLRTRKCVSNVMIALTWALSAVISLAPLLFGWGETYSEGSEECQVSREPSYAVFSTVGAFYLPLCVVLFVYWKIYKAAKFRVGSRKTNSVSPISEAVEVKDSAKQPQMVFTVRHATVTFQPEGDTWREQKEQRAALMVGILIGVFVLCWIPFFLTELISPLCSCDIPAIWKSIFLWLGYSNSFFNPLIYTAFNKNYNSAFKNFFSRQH
5-hydroxytryptamine receptor 2A, sequence (P14842 whole entry): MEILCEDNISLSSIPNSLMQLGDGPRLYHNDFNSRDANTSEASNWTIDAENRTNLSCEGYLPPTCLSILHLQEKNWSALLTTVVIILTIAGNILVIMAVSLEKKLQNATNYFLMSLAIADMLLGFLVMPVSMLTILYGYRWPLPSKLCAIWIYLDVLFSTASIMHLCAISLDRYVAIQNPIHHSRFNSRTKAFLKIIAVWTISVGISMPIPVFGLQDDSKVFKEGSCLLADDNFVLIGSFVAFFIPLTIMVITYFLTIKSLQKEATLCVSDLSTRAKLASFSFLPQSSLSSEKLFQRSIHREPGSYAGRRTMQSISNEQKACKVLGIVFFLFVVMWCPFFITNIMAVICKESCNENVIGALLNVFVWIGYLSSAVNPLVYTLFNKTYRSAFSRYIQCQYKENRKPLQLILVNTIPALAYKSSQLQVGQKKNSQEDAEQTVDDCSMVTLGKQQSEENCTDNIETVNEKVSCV
5-hydroxytryptamine receptor 5A (Mus musculus, UniProt P30966), sequence (P30966 whole entry): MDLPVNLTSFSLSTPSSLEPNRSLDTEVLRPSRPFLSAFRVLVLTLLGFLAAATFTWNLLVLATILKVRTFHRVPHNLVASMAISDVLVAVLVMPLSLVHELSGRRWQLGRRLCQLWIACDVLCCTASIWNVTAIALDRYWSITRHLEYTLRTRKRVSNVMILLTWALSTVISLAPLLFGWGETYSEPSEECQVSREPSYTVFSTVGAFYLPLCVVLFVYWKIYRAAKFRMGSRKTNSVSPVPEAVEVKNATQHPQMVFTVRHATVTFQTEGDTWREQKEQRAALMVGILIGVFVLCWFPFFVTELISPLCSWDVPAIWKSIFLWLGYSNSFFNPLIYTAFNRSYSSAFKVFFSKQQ

| SMILES | Ki [1] [nM] | Ki [2] [nM] | Ki [3] [nM] | Ki [4] [nM] | Ki [5] [nM] |
| --- | --- | --- | --- | --- | --- |
| Cn1c2c(c3ccccc31)CN(CCCCCCc1ccccc1)CC2 | 435 | 185 | 530 | – | – |
| Cn1c2c(c3ccccc31)CN(CCCCCc1ccccc1)CC2 | 120 | 130 | 1000 | 174 | – |
| Cn1c2c(c3ccccc31)CN(CCCO)CC2 | 1100 | – | – | 1120 | – |
| Cn1c2c(c3ccccc31)CN(CCC/C(=N/O)c1ccc(F)cc1)CC2 | – | 38 | 190 | 340 | – |
| Cn1c2c(c3ccccc31)CN(CCCOc1cccc3ccccc13)CC2 | 650 | 625 | 400 | – | – |
| c1ccc(OCCCN2CCc3[nH]c4ccccc4c3C2)cc1 | 600 | 20 | 160 | – | – |
| Cn1c2c(c3ccccc31)CN(CCCc1ccccc1)CC2 | 250 | – | – | – | – |
| CN(CCCOc1ccc(F)cc1)Cc1cn(C)c2ccccc12 | – | – | – | – | 1080 |
| Fc1ccc(OCCCN2CCc3ccccc3C2)cc1 | – | – | – | – | 400 |
| Fc1ccc(OCCCN2CCc3[nH]c4ccccc4c3C2)cc1 | 75 | – | – | – | – |
| Cn1c2c(c3cccc(Cl)c31)CN(CCCOc1ccc(F)cc1)CC2 | 590 | 210 | 225 | 225 | – |
| Cn1c2c(c3ccccc31)CCN(CCCOc1ccccc1)C2 | 360 | 150 | 400 | 620 | – |
| Cn1c2c(c3ccccc31)CN(CCCOc1ccc(Cl)c(Cl)c1)CC2 | – | 195 | – | 200 | – |
| Cn1c2c(c3ccccc31)CN(CCCOc1ccc(Cl)cc1)CC2 | – | 115 | – | 200 | – |
| Cn1c2c(c3ccccc31)CN(CCOc1ccc(F)cc1)CC2 | – | 175 | 235 | 930 | – |
| CCn1c2c(c3ccccc31)CN(CCCOc1ccccc1)CC2 | 75 | 50 | 215 | 100 | – |
| COc1cccc2c3c(n(C)c12)CCN(CCCOc1ccc(F)cc1)C3 | 1220 | 120 | 225 | 1390 | – |
| COc1ccc2c(c1)c1c(n2C)CCN(CCCOc2ccc(F)cc2)C1 | 98 | 38 | 150 | 165 | – |
| Cn1c2c(c3ccccc31)CN(CCCOc1ccccc1)CC2 | 25 | 70 | 285 | 100 | – |
| CC1=NCCc2c1n(C)c1ccccc21 | – | – | – | – | > 10000 |
| COc1ccc(CCCCN2CCc3c(c4ccccc4n3C)C2)cc1 | 90 | 415 | 990 | – | – |
| Fc1ccc(OCCCN2CCCCC2)cc1 | – | – | – | – | > 10000 |
| O=C(CCCN1CCc2c([nH]c3ccccc23)C1)c1ccccc1 | 550 | 16 | 115 | – | – |
| COc1ccc2c3c([nH]c2c1)C(C)NCC3 (stereo unspecified) | – | – | – | – | > 10000 |
| Cn1c2c(c3ccccc31)CN(CCCC(=O)c1ccc(F)cc1)CC2 | 115 | 60 | 60 | – | – |
| Cn1c2c(c3ccccc31)CN(CCCCc1ccccc1)CC2 | 130 | – | – | – | – |
| Cn1c2c(c3ccccc31)CN(CCCC(=O)c1ccccc1)CC2 | 135 | 22 | – | 168 | – |
| Cn1c2c(c3ccccc31)CN(CC#CCCc1ccccc1)CC2 | 1710 | – | – | 1780 | – |

| SMILES | Ki [1] [nM] | Ki [2] [nM] | Ki [3] [nM] | Ki [4] [nM] | Ki [5] [nM] |
| --- | --- | --- | --- | --- | --- |
| Cn1c2c(c3ccccc31)CN(CCCOc1ccc([N+](=O)[O-])cc1)CC2 | – | 280 | 300 | 250 | – |
| c1ccc(Cn2c3c(c4ccccc42)CN(CCCOc2ccccc2)CC3)cc1 | 875 | 65 | 90 | – | – |
| Cn1c2c(c3ccccc31)CN(C/C=C\CCc1ccccc1)CC2 | 330 | 120 | 285 | 208 | – |
| COc1ccc2[nH]c3c(C)nccc3c2c1 | – | – | – | – | > 10000 |
| Cn1c2c(c3ccccc31)CN(CCCOCc1ccccc1)CC2 | 295 | 225 | 650 | – | – |
| O=C(CCCN1CCc2[nH]c3ccccc3c2C1)c1ccc(F)cc1 | 512 | – | – | – | – |
| Cn1c2c(c3cc(Cl)ccc31)CN(CCCOc1ccc(F)cc1)CC2 | 180 | 130 | 300 | 270 | – |
| COc1ccc2[nH]c3c(c2c1)CCN=C3C | – | – | – | – | > 10000 |
| Cn1c2c(c3ccccc31)CN(CCCC(O)c1ccc(F)cc1)CC2 (stereo unspecified) | 225 | 160 | 390 | 285 | – |
| Cn1c2c(c3ccccc31)CN(CCCOc1ccc3ccccc3c1)CC2 | 655 | 480 | 300 | – | – |
| COc1ccc(OCCCN2CCc3c(c4ccccc4n3C)C2)cc1 | – | 100 | – | 350 | – |
| Cn1ccc2c1CCN(CCCOc1ccc(F)cc1)C2 | – | – | – | – | 1920 |
| Cn1c2c(c3ccccc31)CN(CCCCc1ccc(F)cc1)CC2 | 95 | 65 | – | – | – |
| Cn1c2c(c3ccccc31)CC(CCCOc1ccc(N)cc1)CC2 (stereo unspecified) | – | – | – | – | > 10000 |
| c1ccc(OCCCN2CCc3c([nH]c4ccccc34)C2)cc1 | 335 | 50 | 310 | – | – |
| Cn1c2c(c3ccccc31)CN(CCCOc1ccc(N)cc1)CC2 | – | 285 | 300 | 190 | – |
| Cn1c2c(c3ccccc31)CN(C/C=C/CCc1ccccc1)CC2 | 350 | 60 | 245 | 185 | – |
| COc1ccc2c3c([nH]c2c1)CNCC3 | – | – | – | – | > 10000 |
| CN(C)CCCOc1ccc(F)cc1 | – | – | – | – | > 10000 |
| Cn1c2c(c3ccccc31)CNCC2 | – | 3100 | – | – | – |
| Cn1c2c(c3ccccc31)CN(CCCOc1ccc(F)cc1)CC2 | 13 | 30 | 75 | – | – |
| COc1ccc2c3c([nH]c2c1)C=NCC3 [CGS-19281A] | – | – | – | – | > 10000 |
| COc1ccc2c3c([nH]c2c1)C(C)=NCC3 [HARMALINE] | – | – | – | – | > 10000 |
| CC1=NCCc2c1[nH]c1cc(O)ccc21 [HARMALOL] | – | – | – | – | > 10000 |
| COc1ccc2c(c1)[nH]c1c(C)nccc12 [HARMINE] | – | – | – | – | > 10000 |
| CC1NCCc2c1[nH]c1ccccc21 (stereo unspecified) [TETRAHYDROHARMAN] | – | – | – | – | > 10000 |
| c1ccc2c3c([nH]c2c1)CNCC3 [TRYPTOLINE] | – | – | – | – | 3200 |
